Bioassay records: PubChem BioAssay, several laboratories
In the library only some 2.9% were active in any assay of this set; here they are far more common.
NALP1 yeast inh: NALP1 inflammasome inhibitors in reconstituted yeast, colorimetric, S. cerevisiae, triplicate retest; AID 2071, 2009; actives 0.61% (n = 280,000); inhibition, % at 10 µM; S. cerevisiae NALP1/ASC/caspase-1 growth, X-gal OD620, 72 h; in the data active = inhibition mostly above about 24%, no sharp cut-off; inactive = mostly below about 32%
IMP-1 inh-1: IMP-1 metallo-beta-lactamase inhibitors, primary screen, biochemical, epi-absorbance readout, Pseudomonas aeruginosa enzyme. purified IMP-1, nitrocefin hydrolysis, epi-absorbance fluorescence. actives 0.45% (n = 290,000). inhibition, % at 5.6 µM. metallo-beta-lactamase IMP-1 (Pseudomonas aeruginosa). AID 1556, 2009;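 active = inhibition above the mean plus 3 SD of all compounds in the same screening run, cut at about 4.5% in these data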;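 note: 0% = IMP-1 with DMSO and 100% = DMSO wells lacking enzyme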
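System: purified IMP-1; amount: IMP-1 0.2 nM before substrate addition; compound: single dose, 5.6 µM; times: 25 °C, 15 min preincubation, 25 min reaction; signal: Epi-absorbance via hydrolysed-nitrocefin quenching of white-plate fluorescence, 480/530 nm, EDTA stop; benchmarks: DMSO with and without IMP-1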
FID counter: compounds displacing fluorescent DNA intercalator, primary screen, artefact control for HCV NS3 helicase inhibitor project, biochemical, FID fluorescence; inhibition, % at 7.9 µM; DNA fluorescent intercalator displacement; AID 1845, 2009; actives 0.17% (n = 290,000); in the data active = inhibition above about 37%;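 note: 0% = vehicle and 100% = reference compound; higher means more ethidium bromide displaced from hairpin DNA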
SUMO HTRF inh: inhibitors of in vitro SUMOylation cascade, primary screen, biochemical, HTRF, uHTS; SUMO-conjugating enzyme UBC9 (Homo sapiens), P63279; HTRF SUMOylation assay, SAE1/SAE2 + UBC9; inhibition, % at 35 µM; actives 0.36% (n = 290,000); in the data active = inhibition above about 50%, passing the limit was not always enough
Target sequence (P63279 whole entry, looked up): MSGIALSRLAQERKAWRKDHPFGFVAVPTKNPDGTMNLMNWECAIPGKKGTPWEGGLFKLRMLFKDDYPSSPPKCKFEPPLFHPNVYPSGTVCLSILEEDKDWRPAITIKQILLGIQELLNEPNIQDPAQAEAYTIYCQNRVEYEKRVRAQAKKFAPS
VIM-2 inh: VIM-2 metallo-beta-lactamase inhibitors, primary screen, biochemical, epi-absorbance readout, Pseudomonas aeruginosa enzyme. purified VIM-2, nitrocefin hydrolysis, epi-absorbance fluorescence. inhibition, % at 5.6 µM. AID 1527, 2009. actives 0.89% (n = 290,000);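 active = inhibition above the mean of all tested compounds plus 3 SD, cutoff set per screening run, cut at about 7.5% in these data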;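 note: red hydrolysis product quenches plate fluorescence so inhibitors raise well fluorescence; 0% = enzyme with DMSO and 100% = DMSO without enzyme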
SUMO Mot1 rescue: yeast Mot1-301 growth rescue at high temperature, primary screen, SUMOylation pathway inhibitor project, S. cerevisiae, ATP luminescence, 38.5C | S. cerevisiae Mot1-301 growth rescue; percent above DMSO median, 100 means doubled | growth rescue, % at 18.8 µM | actives 1% (n = 320,000);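 active = every valid replicate shows activation above 250% relative to neutral control wells; inactive = the rest, any valid replicate at or below 250%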;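 note: OY570 slx delta 5 strain wells were the positive control but not used for scaling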
IMP-1 inh-2: IMP-1 metallo-beta-lactamase inhibitors, confirmation, selectivity assay for selective VIM-2 inhibitor project, biochemical, epi-absorbance readout, triplicate. inhibition, % at 5.6 µM. AID 1856, 2009. shares compounds with VIM-2 inh. purified IMP-1, nitrocefin hydrolysis, epi-absorbance fluorescence. 1,300 tested, under 10 active; call rule not given here;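 note: 0% = enzyme with vehicle and 100% = vehicle without enzyme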
VIM-2 FRET inh: VIM-2 inhibitors in FRET format, confirmation, artefact control for selective VIM-2 inhibitor project, biochemical, epi-absorbance artifact exclusion. inhibition, % at 5.6 µM. shares compounds with VIM-2 inh. actives 23% (n = 1,300). AID 1857, 2009. purified VIM-2, CCF2 FRET substrate hydrolysis;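 active = inhibition above the mean of all tested compounds plus 3 SD, cut at about 19% in these data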;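 note: 0% = VIM-2 plus DMSO and 100% = no enzyme wells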
TEM-1 counter: TEM-1 serine beta-lactamase inhibitors, counter-screen for VIM-2 inhibitor project, biochemical, epi-absorbance, HTS; shares compounds with VIM-2 inh; Purified TEM-1, nitrocefin hydrolysis, epi-absorbance fluorescence; inhibition, % at 5.6 µM; actives 3% (n = 1,300); AID 1866, 2009;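 active = inhibition above that campaign's mean inhibition plus 3 SD, cut at about 0.46% in these data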;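 note: 0% = TEM-1 with DMSO and 100% = TEM-1 with 100 µM potassium clavulanate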
Target sequence (P62593 whole entry, looked up): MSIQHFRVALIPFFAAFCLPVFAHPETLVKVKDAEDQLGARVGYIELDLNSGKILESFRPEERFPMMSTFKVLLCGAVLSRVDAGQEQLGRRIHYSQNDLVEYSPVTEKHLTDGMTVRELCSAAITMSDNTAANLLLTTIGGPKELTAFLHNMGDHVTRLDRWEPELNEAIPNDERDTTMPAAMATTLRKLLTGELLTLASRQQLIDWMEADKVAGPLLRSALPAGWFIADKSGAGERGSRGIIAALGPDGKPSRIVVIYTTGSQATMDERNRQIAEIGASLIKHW
VIM-2 inh conf: VIM-2 metallo-beta-lactamase inhibitors, confirmation, biochemical, epi-absorbance, hits shared with IMP-1 screen; actives 96% (n = 1,300); AID 2187, 2009; purified VIM-2, nitrocefin hydrolysis; inhibition, % at 5.6 µM; shares compounds with VIM-2 inh;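 active = inhibition of the VIM-2 beta-lactamase enzyme above about 11% from the earlier first-round screen, limit read from the data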;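 note: 0% = VIM-2 with DMSO and 100% = buffer wells without enzyme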
* hit, by the source's call; . = no result shown.

SMILES	NALP1 yeast inh	IMP-1 inh-1	FID counter	SUMO HTRF inh	VIM-2 inh	SUMO Mot1 rescue	IMP-1 inh-2	VIM-2 FRET inh	TEM-1 counter	VIM-2 inh conf
CCCCC(CC)C(=O)Nc1cccc(SC)c1 (centres undefined)	-16.7	-0.8	-4.2	-9.3	0.1	-15.7	.	.	.	.
CC(=NCCCn1ccnc1)c1c(C)[nH]n(-c2ccc([N+](=O)[O-])cc2)c1=O	4.9	-2.5	5.1	17.1	12.5*	-6.4	-1.8	-15.8	-3.0	34.1*
COc1ccc(C)cc1S(=O)(=O)NNc1nc(C)cc(C)n1	.	.	.	.	.	-20.9	.	.	.	.
COCCNC(=S)N1CCC(C(=O)c2ccc3c(c2)OCCO3)CC1	0.2	-2.0	-16.4	-7.0	-1.1	-6.2	.	.	.	.
N#Cc1cccnc1N1CCN(C(=O)c2cccs2)CC1	26.2	-2.2	-12.8	-1.4	-5.4	1.4	.	.	.	.
CC[C@H]1C/C=C\Cc2ccccc2[C@H](C(=O)C[C@@H](O)CC(C)=O)OC1=O	.	.	.	.	.	-15.8	.	.	.	.
CC(C)Sc1nc(SCC(=O)O)c2c3c(sc2n1)COC(C)(C)C3	15.5	-0.3	-35.6	-5.2	24.2*	69.2	-4.1	22.7*	-5.0	8.8*
COCCN(C(=O)c1ccccc1OC1CCN(S(C)(=O)=O)CC1)C(C)C	-1.9	-3.6	-20.3	13.2	-0.4	-4.4	.	.	.	.
COc1cc2oc3ccccc3c(=O)c2cc1OC	10.2	-2.4	-21.5	40.0	14.2*	208.2	-2.5	-0.4	-3.5	18.3*
CCOc1cc(N2CCOCC2)c(OCC)cc1NC(=O)c1ccc(-n2ccnc2)c([N+](=O)[O-])c1	-3.2	-4.4	-34.0	11.0	68.0*	50.2	-2.8	-7.3	-6.1	75.4*
Cc1cc(Cl)c(S(=O)(=O)NC2CCCC2)cc1OCC(N)=O	7.4	-1.5	-8.8	1.9	-1.1	-8.1	.	.	.	.
COc1ccc(OC)c(Nc2nc(NCCCN(C)C)nc(N)c2[N+](=O)[O-])c1	19.8	-0.4	40.7*	2.6	18.8*	6.6	-4.0	2.1	-8.3	29.2*
Cc1nccc(-c2ccc(-n3cnc4ccccc43)cc2)n1	-2.9	0.2	-15.8	19.3	17.1*	167.7	-2.6	-2.5	-5.8	33.4*
COc1cc(C(=O)N/N=C/c2coc3ccccc3c2=O)cc(OC)c1OC	-11.1	4.0	-11.2	10.5	17.8*	12.9	1.7	31.4*	-4.8	18.5*
Cc1c(OCC(=O)NCCCN2CCOCC2)ccc2c1oc(=O)c1ccccc12	19.2	-1.6	16.5	26.9	25.5*	2.5	-0.9	0.9	-4.2	37.5*
COc1ccccc1C(=O)Nc1nnc(SCC(=O)NC2CCCC2)s1	10.7	-4.5	-27.0	17.0	12.4*	1.2	-2.9	30.6*	-6.2	24.2*
COc1ccc(NC(=O)CN2CCN(CC(=O)Nc3ccc(F)cc3)CC2)c(OC)c1	20.0	-2.8	-21.4	23.1	-1.2	22.7	.	.	.	.
COc1ccccc1CN1CCNC(=O)C1CC(=O)NCC1CCOCC1 (centres undefined)	0.2	-1.5	-5.6	2.7	-1.6	5.1	.	.	.	.
Cc1cc(NCCCN)nc(-c2ccccc2O)n1	-2.7	-4.2	16.3	-1.8	36.3*	-29.3	-3.4	-0.7	-7.1	53.7*
O=Cc1ccc2ccc3cccnc3c2n1	10.9	-0.5	-4.3	-24.3	58.9*	-5.8	-3.8	-5.4	-4.9	69.9*
CC/C(=N\NC(=O)c1cccnc1)c1ccc2c(c1)OCCO2	11.3	-4.0	-3.6	-1.4	45.7*	-0.7	-3.9	-2.5	-4.8	1.2
O=C(NC(=S)Nc1ccccc1N1CCCC1)c1ccco1	1.6	-1.8	-7.7	22.2	12.4*	-6.2	-3.1	36.3*	-6.9	19.3*
CC(c1nccs1)N(C)c1nc2nonc2nc1N(C)C (centres undefined)	11.9	0.9	8.2	21.0	-2.3	1.1	.	.	.	.
CCN1CCN(C(=O)CCc2nc3ccccc3c(=O)[nH]2)CC1	13.3	-0.5	2.3	-9.5	20.7*	.	-2.6	-2.5	-4.5	42.9*
Cc1c(OCC(=O)NCCCN2CCOCC2)ccc2c3c(c(=O)oc12)CCC3	13.2	-2.7	7.1	3.4	25.0*	1.0	-2.5	1.2	-14.1	36.5*
SMILES	NALP1 yeast inh	IMP-1 inh-1	FID counter	SUMO HTRF inh	VIM-2 inh	SUMO Mot1 rescue	IMP-1 inh-2	VIM-2 FRET inh	TEM-1 counter	VIM-2 inh conf
COc1ccc(CN2C(=O)Cc3c2nc(N)c2c(N)nc(N4CCCCC4)c(C#N)c32)cc1	34.1	-2.7	-11.0	29.8	-2.6	11.2	.	.	.	.
COc1ccc(-c2ccnc3ncnn23)cc1	0.0	-2.5	-5.7	18.9	-2.3	16.7	.	.	.	.
CSc1nc2sc3c(c2c(=O)n1C)CCCC3	4.9	-1.4	3.3	3.9	-0.6	-11.3	.	.	.	.
O=C(O)c1ccccc1C(=O)c1ccc(Oc2ccccc2)cc1	20.3	-1.1	-30.9	13.3	21.8*	1.2	-4.1	44.0*	-3.6	24.4*
Cc1sc(NC(=O)c2ccc(Cl)s2)c(C(N)=O)c1C	13.8	-3.0	4.3	17.9	-3.8	23.4	.	.	.	.
CC(=O)C1=C(O)C(=O)N(c2cccc(Br)c2)C1c1ccc(Br)cc1 (centres undefined)	15.2	-3.3	-31.1	11.3	-0.5	-7.1	.	.	.	.
O=P(O)(O)c1ccccc1OCc1ccccc1	-3.9	-2.7	-0.6	23.6	54.8*	3.2	-2.6	81.5*	-5.2	67.8*
COC(=O)c1cc(NC(=O)CSc2nnc(CN3CCOCC3)n2C)ccc1Cl	8.0	-0.6	-14.9	20.8	1.4	2.7	.	.	.	.
